Reference: ChEMBL document CHEMBL1255396, “Trailing or paradoxical growth of Candida albicans when exposed to caspofungin is not associated with microsatellite genotypes” (2010)
Values after ≈ are worked out from the molar mass of the structure shown.

Tests used:
Format in all cases: functional
Candida albicans [1] = test: Antimicrobial activity against Candida albicans isolate 1 after 48 hrs by broth microdilution assay; conditions: isolate 1, 48 h
In short: (§1)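 Sensititre YeastOne caspofungin broth microdilution, which follows the CLSI method but uses alamarBlue readout in RPMI 1640 with 2% glucose. Done in duplicate and read after 48 h at 30°C. QC strains were C. krusei ATCC 6258 and C. parapsilosis ATCC 22019. Isolates were from different patients and wards in four Marseille hospitals.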

Candida albicans [2] = test: Antimicrobial activity against Candida albicans isolate 24 after 48 hrs by broth microdilution assay; conditions: isolate 24, 48 h; in short: as §1
Candida albicans [3] = test: Antimicrobial activity against Candida albicans isolate 20 after 48 hrs by broth microdilution assay; conditions: isolate 20, 48 h; in short: as §1
Candida albicans [4] = test: Antimicrobial activity against Candida albicans isolate 13 after 48 hrs by broth microdilution assay; conditions: isolate 13, 48 h; in short: as §1
Candida albicans [5] = test: Antimicrobial activity against Candida albicans isolate 4 after 48 hrs by broth microdilution assay; conditions: isolate 4, 48 h; in short: as §1
Candida albicans [6] = test: Antimicrobial activity against Candida albicans isolate 7 after 48 hrs by broth microdilution assay; conditions: isolate 7, 48 h; in short: as §1
Candida albicans [7] = test: Antimicrobial activity against Candida albicans isolate 1 after 48 hrs by Etest method; conditions: isolate 1, 48 h
In short: (§2)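 Caspofungin agar-diffusion Etest strips on clinical isolates from four Marseille teaching hospitals, each from a different patient. Run in duplicate and read after 48 h at 30°C. QC strains were C. krusei ATCC 6258 and C. parapsilosis ATCC 22019. Trailing, paradoxical growth and clear endpoints were scored from growth relative to the MIC.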

Candida albicans [8] = test: Antimicrobial activity against Candida albicans isolate 19 after 48 hrs by broth microdilution assay; conditions: isolate 19, 48 h; in short: as §1
Candida albicans [9] = test: Antimicrobial activity against Candida albicans isolate 11 after 48 hrs by broth microdilution assay; conditions: isolate 11, 48 h; in short: as §1
Candida albicans [10] = test: Antimicrobial activity against Candida albicans isolate 22 after 48 hrs by broth microdilution assay; conditions: isolate 22, 48 h; in short: as §1
Candida albicans [11] = test: Antimicrobial activity against Candida albicans isolate 5 after 48 hrs by Etest method; conditions: isolate 5, 48 h; in short: as §2
Candida albicans [12] = test: Antimicrobial activity against Candida albicans isolate 8 after 48 hrs by broth microdilution assay; conditions: isolate 8, 48 h; in short: as §1
Candida albicans [13] = test: Antimicrobial activity against Candida albicans isolate 27 after 48 hrs by broth microdilution assay; conditions: isolate 27, 48 h; in short: as §1
Candida albicans [14] = test: Antimicrobial activity against Candida albicans isolate 22 after 48 hrs by Etest method; conditions: isolate 22, 48 h; in short: as §2
Candida albicans [15] = test: Antimicrobial activity against Candida albicans isolate 3 after 48 hrs by broth microdilution assay; conditions: isolate 3, 48 h; in short: as §1
Candida albicans [16] = test: Antimicrobial activity against Candida albicans isolate 18 after 48 hrs by broth microdilution assay; conditions: isolate 18, 48 h; in short: as §1
Candida albicans [17] = test: Antimicrobial activity against Candida albicans isolate 7 after 48 hrs by Etest method; conditions: isolate 7, 48 h; in short: as §2
Candida albicans [18] = test: Antimicrobial activity against Candida albicans isolate 13 after 48 hrs by Etest method; conditions: isolate 13, 48 h; in short: as §2
Candida albicans [19] = test: Antimicrobial activity against Candida albicans isolate 23 after 48 hrs by broth microdilution assay; conditions: isolate 23, 48 h; in short: as §1
Candida albicans [20] = test: Antimicrobial activity against Candida albicans isolate 4 after 48 hrs by Etest method; conditions: isolate 4, 48 h; in short: as §2
Candida albicans [21] = test: Antimicrobial activity against Candida albicans isolate 2 after 48 hrs by Etest method; conditions: isolate 2, 48 h; in short: as §2
Candida albicans [22] = test: Antimicrobial activity against Candida albicans isolate 18 after 48 hrs by Etest method; conditions: isolate 18, 48 h; in short: as §2
Candida albicans [23] = test: Antimicrobial activity against Candida albicans isolate 24 after 48 hrs by Etest method; conditions: isolate 24, 48 h; in short: as §2
Candida albicans [24] = test: Antimicrobial activity against Candida albicans isolate 20 after 48 hrs by Etest method; conditions: isolate 20, 48 h; in short: as §2
Candida albicans [25] = test: Antimicrobial activity against Candida albicans isolate 14 after 48 hrs by broth microdilution assay; conditions: isolate 14, 48 h; in short: as §1
Candida albicans [26] = test: Antimicrobial activity against Candida albicans isolate 6 after 48 hrs by broth microdilution assay; conditions: isolate 6, 48 h; in short: as §1
Candida albicans [27] = test: Antimicrobial activity against Candida albicans isolate 16 after 48 hrs by Etest method; conditions: isolate 16, 48 h; in short: as §2
Candida albicans [28] = test: Antimicrobial activity against Candida albicans isolate 2 after 48 hrs by broth microdilution assay; conditions: isolate 2, 48 h; in short: as §1
Candida albicans [29] = test: Antimicrobial activity against Candida albicans isolate 26 after 48 hrs by broth microdilution assay; conditions: isolate 26, 48 h; in short: as §1
Candida albicans [30] = test: Antimicrobial activity against Candida albicans isolate 15 after 48 hrs by Etest method; conditions: isolate 15, 48 h; in short: as §2
Candida albicans [31] = test: Antimicrobial activity against Candida albicans isolate 11 after 48 hrs by Etest method; conditions: isolate 11, 48 h; in short: as §2
Candida albicans [32] = test: Antimicrobial activity against Candida albicans isolate 9 after 48 hrs by broth microdilution assay; conditions: isolate 9, 48 h
In short: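 Sensititre Yeast One broth microdilution used per manufacturer. It matches the CLSI method except for the alamarBlue read-out and RPMI 1640 with 2% glucose. Read after 48 h at 30°C. Testing done in duplicate. QC strains: C. krusei ATCC 6258 and C. parapsilosis ATCC 22019. Paradoxical growth and trailing were scored separately.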

Candida albicans [33] = test: Antimicrobial activity against Candida albicans isolate 17 after 48 hrs by Etest method; conditions: isolate 17, 48 h; in short: as §2
Candida albicans [34] = test: Antimicrobial activity against Candida albicans isolate 27 after 48 hrs by Etest method; conditions: isolate 27, 48 h; in short: as §2
Candida albicans [35] = test: Antimicrobial activity against Candida albicans isolate 19 after 48 hrs by Etest method; conditions: isolate 19, 48 h; in short: as §2
Candida albicans [36] = test: Antimicrobial activity against Candida albicans isolate 25 after 48 hrs by Etest method; conditions: isolate 25, 48 h; in short: as §2
Candida albicans [37] = test: Antimicrobial activity against Candida albicans isolate 12 after 48 hrs by broth microdilution assay; conditions: isolate 12, 48 h; in short: as §1
Candida albicans [38] = test: Antimicrobial activity against Candida albicans isolate 23 after 48 hrs by Etest method; conditions: isolate 23, 48 h; in short: as §2
Candida albicans [39] = test: Antimicrobial activity against Candida albicans isolate 12 after 48 hrs by Etest method; conditions: isolate 12, 48 h; in short: as §2
Candida albicans [40] = test: Antimicrobial activity against Candida albicans isolate 26 after 48 hrs by Etest method; conditions: isolate 26, 48 h; in short: as §2
Candida albicans [41] = test: Antimicrobial activity against Candida albicans isolate 15 after 48 hrs by broth microdilution assay; conditions: isolate 15, 48 h; in short: as §1
Candida albicans [42] = test: Antimicrobial activity against Candida albicans isolate 5 after 48 hrs by broth microdilution assay; conditions: isolate 5, 48 h; in short: as §1
Candida albicans [43] = test: Antimicrobial activity against Candida albicans isolate 8 after 48 hrs by Etest method; conditions: isolate 8, 48 h; in short: as §2
Candida albicans [44] = test: Antimicrobial activity against Candida albicans isolate 3 after 48 hrs by Etest method; conditions: isolate 3, 48 h; in short: as §2
Candida albicans [45] = test: Antimicrobial activity against Candida albicans isolate 14 after 48 hrs by Etest method; conditions: isolate 14, 48 h; in short: as §2
Candida albicans [46] = test: Antimicrobial activity against Candida albicans isolate 16 after 48 hrs by broth microdilution assay; conditions: isolate 16, 48 h; in short: as §1
Candida albicans [47] = test: Antimicrobial activity against Candida albicans isolate 21 after 48 hrs by broth microdilution assay; conditions: isolate 21, 48 h; in short: as §1
Candida albicans [48] = test: Antimicrobial activity against Candida albicans isolate 9 after 48 hrs by Etest method; conditions: isolate 9, 48 h
In short: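 Caspofungin Etest strip (agar diffusion) applied per manufacturer to a clinical isolate. Plates read after 48 h at 30°C. Testing done in duplicate. QC strains: C. krusei ATCC 6258 and C. parapsilosis ATCC 22019. Paradoxical growth and trailing were scored as separate endpoint phenotypes.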

Candida albicans [49] = test: Antimicrobial activity against Candida albicans isolate 17 after 48 hrs by broth microdilution assay; conditions: isolate 17, 48 h; in short: as §1
Candida albicans [50] = test: Antimicrobial activity against Candida albicans isolate 25 after 48 hrs by broth microdilution assay; conditions: isolate 25, 48 h; in short: as §1
Candida albicans [51] = test: Antimicrobial activity against Candida albicans isolate 21 after 48 hrs by Etest method; conditions: isolate 21, 48 h; in short: as §2
Candida albicans [52] = test: Antimicrobial activity against Candida albicans isolate 6 after 48 hrs by Etest method; conditions: isolate 6, 48 h; in short: as §2

CC[C@H](C)C[C@H](C)CCCCCCCCC(=O)N[C@H]1C[C@@H](O)[C@@H](NCCN)NC(=O)[C@@H]2[C@@H](O)CCN2C(=O)[C@H]([C@H](O)CCN)NC(=O)[C@H]([C@H](O)[C@@H](O)c2ccc(O)cc2)NC(=O)[C@@H]2C[C@@H](O)CN2C(=O)[C@H]([C@@H](C)O)NC1=O [CASPOFUNGIN]
MIC (Candida albicans [1]): 0.008 µg/mL (≈ 0.00732 µM)
MIC (Candida albicans [2]): 0.064 µg/mL (≈ 0.0585 µM)
MIC (Candida albicans [3]): 0.032 µg/mL (≈ 0.0293 µM)
MIC (Candida albicans [4]): 0.023 µg/mL (≈ 0.021 µM)
MIC (Candida albicans [5]): 0.032 µg/mL (≈ 0.0293 µM)
MIC (Candida albicans [6]): 0.064 µg/mL (≈ 0.0585 µM)
MIC (Candida albicans [7]): 0.008 µg/mL (≈ 0.00732 µM)
MIC (Candida albicans [8]): 0.75 µg/mL (≈ 0.686 µM)
MIC (Candida albicans [9]): 0.094 µg/mL (≈ 0.086 µM)
MIC (Candida albicans [10]): 0.125 µg/mL (≈ 0.114 µM)
MIC (Candida albicans [11]): 0.064 µg/mL (≈ 0.0585 µM)
MIC (Candida albicans [12]): 0.125 µg/mL (≈ 0.114 µM)
MIC (Candida albicans [13]): 0.047 µg/mL (≈ 0.043 µM)
MIC (Candida albicans [14]): 0.125 µg/mL (≈ 0.114 µM)
MIC (Candida albicans [15]): 0.032 µg/mL (≈ 0.0293 µM)
MIC (Candida albicans [16]): 0.094 µg/mL (≈ 0.086 µM)
MIC (Candida albicans [17]): 0.064 µg/mL (≈ 0.0585 µM)
MIC (Candida albicans [18]): 0.023 µg/mL (≈ 0.021 µM)
MIC (Candida albicans [19]): 0.064 µg/mL (≈ 0.0585 µM)
MIC (Candida albicans [20]): 0.032 µg/mL (≈ 0.0293 µM)
MIC (Candida albicans [21]): 0.032 µg/mL (≈ 0.0293 µM)
MIC (Candida albicans [22]): 0.094 µg/mL (≈ 0.086 µM)
MIC (Candida albicans [23]): 0.064 µg/mL (≈ 0.0585 µM)
MIC (Candida albicans [24]): 0.032 µg/mL (≈ 0.0293 µM)
MIC (Candida albicans [25]): 0.032 µg/mL (≈ 0.0293 µM)
MIC (Candida albicans [26]): 0.125 µg/mL (≈ 0.114 µM)
MIC (Candida albicans [27]): 0.032 µg/mL (≈ 0.0293 µM)
MIC (Candida albicans [28]): 0.032 µg/mL (≈ 0.0293 µM)
MIC (Candida albicans [29]): 0.094 µg/mL (≈ 0.086 µM)
MIC (Candida albicans [30]): 0.016 µg/mL (≈ 0.0146 µM)
MIC (Candida albicans [31]): 0.094 µg/mL (≈ 0.086 µM)
MIC (Candida albicans [32]): 0.047 µg/mL (≈ 0.043 µM)
MIC (Candida albicans [33]): 0.125 µg/mL (≈ 0.114 µM)
MIC (Candida albicans [34]): 0.047 µg/mL (≈ 0.043 µM)
MIC (Candida albicans [35]): 0.75 µg/mL (≈ 0.686 µM)
MIC (Candida albicans [36]): 0.064 µg/mL (≈ 0.0585 µM)
MIC (Candida albicans [37]): 0.064 µg/mL (≈ 0.0585 µM)
MIC (Candida albicans [38]): 0.064 µg/mL (≈ 0.0585 µM)
MIC (Candida albicans [39]): 0.064 µg/mL (≈ 0.0585 µM)
MIC (Candida albicans [40]): 0.094 µg/mL (≈ 0.086 µM)
MIC (Candida albicans [41]): 0.016 µg/mL (≈ 0.0146 µM)
MIC (Candida albicans [42]): 0.064 µg/mL (≈ 0.0585 µM)
MIC (Candida albicans [43]): 0.125 µg/mL (≈ 0.114 µM)
MIC (Candida albicans [44]): 0.032 µg/mL (≈ 0.0293 µM)
MIC (Candida albicans [45]): 0.032 µg/mL (≈ 0.0293 µM)
MIC (Candida albicans [46]): 0.032 µg/mL (≈ 0.0293 µM)
MIC (Candida albicans [47]): 0.064 µg/mL (≈ 0.0585 µM)
MIC (Candida albicans [48]): 0.047 µg/mL (≈ 0.043 µM)
MIC (Candida albicans [49]): 0.125 µg/mL (≈ 0.114 µM)
MIC (Candida albicans [50]): 0.064 µg/mL (≈ 0.0585 µM)
MIC (Candida albicans [51]): 0.064 µg/mL (≈ 0.0585 µM)
MIC (Candida albicans [52]): 0.125 µg/mL (≈ 0.114 µM)
